Data reported in ChEMBL document CHEMBL1687930 (J Med Chem, 2011).
Active and inactive are the calls of the source. The rule behind the calls is not given here.

Legend:
[1] = Growth inhibition of pig L-MDR1 cells overexpressing human P-glycoprotein in presence of P-glycoprotein inhibitor LY335979; type: functional; details: Sus scrofa
How it was run: (§1)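 Parental lines (MDCKII, LLC-PK1) and matched Pgp-overexpressing lines (MDCKII-MDR1, about 500-fold Pgp; L-MDR1, about 25000-fold Pgp) were tested with and without the Pgp inhibitor LY335979. Each experiment was run at least in triplicate, with 8 wells per concentration. GI50 came from a nonlinear four-parameter sigmoidal concentration-response fit.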

LLC-PK1 [2] = experiment: Growth inhibition of pig LLC-PK1 cells; type: functional; details: Sus scrofa; how it was run: as §1
MDCK-II = experiment: Ratio of GI50 for dog MDCK2-MDR1 cells overexpressing human P-glycoprotein to GI50 for dog MDCK2 cells; type: functional, Canis lupus familiaris
[3] = Growth inhibition of dog MDCK2-MDR1 cells overexpressing human P-glycoprotein; type: functional; details: Canis lupus familiaris, MDCK-II; how it was run: as §1
[4] = Growth inhibition of dog MDCK2 cells; type: functional; details: Canis lupus familiaris, MDCK-II; how it was run: as §1
[5] = target: T1, Kinesin-like protein KIF11 (Homo sapiens, UniProt P52732); experiment: Inhibition of untagged human Eg5 microtubule-stimulated ATPase activity
T1 sequence (P52732 whole entry): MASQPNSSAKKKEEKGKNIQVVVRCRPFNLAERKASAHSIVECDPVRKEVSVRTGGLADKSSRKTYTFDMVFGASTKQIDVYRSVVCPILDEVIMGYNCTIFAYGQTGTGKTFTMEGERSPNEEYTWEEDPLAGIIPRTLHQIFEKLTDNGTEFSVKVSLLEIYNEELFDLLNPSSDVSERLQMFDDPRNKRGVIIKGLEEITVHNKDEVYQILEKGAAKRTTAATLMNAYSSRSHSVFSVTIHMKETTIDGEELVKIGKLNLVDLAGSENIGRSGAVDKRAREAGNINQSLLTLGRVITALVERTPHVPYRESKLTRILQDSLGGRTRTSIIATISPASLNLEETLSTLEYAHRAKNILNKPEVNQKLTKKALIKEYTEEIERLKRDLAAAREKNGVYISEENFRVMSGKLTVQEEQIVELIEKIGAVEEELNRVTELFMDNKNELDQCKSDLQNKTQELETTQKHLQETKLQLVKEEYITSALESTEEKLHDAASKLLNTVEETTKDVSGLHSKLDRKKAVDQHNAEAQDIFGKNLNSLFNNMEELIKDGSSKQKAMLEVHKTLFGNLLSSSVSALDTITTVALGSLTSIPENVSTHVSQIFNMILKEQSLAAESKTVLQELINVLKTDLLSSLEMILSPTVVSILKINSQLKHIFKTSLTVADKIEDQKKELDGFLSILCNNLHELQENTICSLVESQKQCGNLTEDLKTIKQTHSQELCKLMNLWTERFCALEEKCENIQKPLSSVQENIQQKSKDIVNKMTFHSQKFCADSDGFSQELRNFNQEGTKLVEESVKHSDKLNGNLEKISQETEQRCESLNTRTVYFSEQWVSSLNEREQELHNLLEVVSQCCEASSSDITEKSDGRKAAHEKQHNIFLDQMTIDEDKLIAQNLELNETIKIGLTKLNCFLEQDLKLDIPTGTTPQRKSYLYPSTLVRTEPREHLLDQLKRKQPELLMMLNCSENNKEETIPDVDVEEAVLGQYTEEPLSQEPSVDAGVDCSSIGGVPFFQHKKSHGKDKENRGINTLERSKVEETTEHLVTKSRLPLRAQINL

[6] = target: T1, Kinesin-like protein KIF11; experiment: Inhibition of untagged human Eg5 basal ATPase activity; details: read-out: Ki(app)
[7] = Growth inhibition of pig L-MDR1 cells overexpressing human P-glycoprotein; type: functional; details: Sus scrofa; how it was run: as §1
LLC-PK1 [8] = experiment: Growth inhibition of pig LLC-PK1 cells in presence of P-glycoprotein inhibitor LY335979; type: functional; details: Sus scrofa; how it was run: as §1
[9] = Growth inhibition of dog MDCK2-MDR1 cells overexpressing human P-glycoprotein in presence of P-glycoprotein inhibitor LY335979; type: functional; details: Canis lupus familiaris, MDCK-II; how it was run: as §1
LLC-PK1 [10] = experiment: Ratio of GI50 for pig L-MDR1 cells overexpressing human P-glycoprotein to GI50 for pig LLC-PK1 cells; type: functional, Sus scrofa
How it was run: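 MDR ratio is the GI50 in L-MDR1 cells (Pgp-overexpressing) divided by the GI50 in parental LLC-PK1 cells. Each GI50 came from growth inhibition run at least in triplicate, with 8 wells per concentration, fitted by a four-parameter sigmoidal model.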

[11] = Growth inhibition of dog MDCK2 cells in presence of P-glycoprotein inhibitor LY335979; type: functional; details: Canis lupus familiaris, MDCK-II; how it was run: as §1
[12] = target: T2, Kinesin-like protein KIF11 (Homo sapiens) (UniProt P52732); experiment: Binding affinity to Eg5 at 2 mM by crystallography
T2 sequence (whole entry): T1 sequence (P52732 whole entry)

[13] = target: T2, Kinesin-like protein KIF11 (Homo sapiens); experiment: Inhibition of untagged human Eg5 microtubule-stimulated ATPase activity
[14] = target: T2, Kinesin-like protein KIF11 (Homo sapiens); experiment: Inhibition of untagged human Eg5 basal ATPase activity

Row | inhibition [13] | inhibition [14] | Compound | GI50 [1] [nM] | GI50 (LLC-PK1 [2]) [nM] | RatioGI50 (MDCK-II) | GI50 [3] [nM] | GI50 [4] [nM] | IC50 [5] [nM] | Ki [6] [nM] | GI50 [7] [nM] | GI50 (LLC-PK1 [8]) [nM] | GI50 [9] [nM] | RatioGI50 (LLC-PK1 [10]) | GI50 [11] [nM] | Activity [12]
1 |  |  | Cc1ccc(C(SC[C@H](N)C(=O)O)(c2ccccc2)c2ccccc2)cc1 | 490 | 1050 | 3.8 | 350 | 90 | 61.7 | < 50 | 3830 | 1180 | 120 | 3.7 | 80 | 
2 |  |  | N[C@@H](CSC(c1ccccc1)(c1ccccc1)c1ccc(-c2ccccc2)cc1)C(=O)O | 110000 | 77800 | 3 | 68500 | 22700 | 1970 | 1350 |  | 75600 | 24500 |  | 20000 | 
3 |  |  | N[C@@H](CSC(c1ccccc1)(c1ccccc1)c1ccc(I)cc1)C(=O)O | 610 | 330 | 3.4 | 330 | 100 | 19.3 | < 50 | 9170 | 440 | 180 | 27.6 | 110 | 
4 |  |  | N[C@@H](CSC(c1ccccc1)(c1ccccc1)c1ccc(C2CCCCC2)cc1)C(=O)O | 56800 | 47900 | 2.1 | 50800 | 24300 | 1580 | 3260 |  | 64900 | 17900 |  | 17600 | 
5 |  |  | CC[C@]1(O)C[C@H]2CN(CCc3c([nH]c4ccccc34)[C@@](C(=O)OC)(c3cc4c(cc3OC)N(C=O)[C@H]3[C@@](O)(C(=O)OC)[C@H](OC(C)=O)[C@]5(CC)C=CCN6CC[C@]43[C@@H]65)C2)C1 [VINCRISTINE] |  | 30 | 40.3 | 107000 | 2650 |  |  | 2100 |  | 340 | 70 | 430 | 
6 |  |  | CC(C)(C)c1ccc(C(SC[C@H](N)C(=O)O)(c2ccccc2)c2ccccc2)cc1 | 13500 | 4280 | 6.8 | 19500 | 2860 | 1240 | 429 |  | 5410 | 3010 | >12.5 | 2480 | 
7 |  |  | N[C@@H](CSC(c1ccccc1)(c1ccccc1)c1ccc2ccccc2c1)C(=O)O | 290 | 160 | 3.1 | 190 | 60 | 16.3 | < 50 | 6180 | 180 | 50 | 38.6 | 70 | 
8 |  |  | CCC(C)C(SC[C@H](N)C(=O)O)(c1ccccc1)c1ccccc1 (mixture of isomers) |  |  |  |  |  | 549 |  |  |  |  |  |  | Active
9 |  |  | CC(C)C(SC[C@H](N)C(=O)O)(c1ccccc1)c1ccccc1 |  |  |  |  |  | 1150 | 175 |  |  |  |  |  | 
10 |  |  | N[C@@H](CSC(c1ccccc1)(c1ccccc1)c1ccc(Br)cc1)C(=O)O | 2350 | 3200 | 2.7 | 670 | 250 | 26.8 | < 50 | 6780 | 2120 | 210 | 2.1 | 250 | 
11 |  |  | CC(C)c1ccc(C(SC[C@H](N)C(=O)O)(c2ccccc2)c2ccccc2)cc1 | 1050 | 1050 | 3.5 | 2750 | 780 | 144 | < 50 | 36700 | 1510 | 880 | 34.8 | 840 | 
12 |  |  | NC(CSC(c1ccccc1)(c1ccccc1)c1ccc(C(=O)O)cc1)C(=O)O (stereo not given) |  |  |  |  |  | 14100 | 2540 |  |  |  |  |  | 
13 |  |  | CCC(CC)C(SC[C@H](N)C(=O)O)(c1ccccc1)c1ccccc1 |  |  |  |  |  | 1630 | 302 |  |  |  |  |  | 
14 |  |  | N[C@@H](CSC(c1ccccc1)(c1ccccc1)c1ccc(Cl)cc1)C(=O)O | 1610 | 2110 | 2 | 560 | 280 | 53.3 | < 50 | 6210 | 2450 | 270 | 2.9 | 330 | Active
15 |  |  | CCCCc1ccc(C(SC[C@H](N)C(=O)O)(c2ccccc2)c2ccccc2)cc1 |  |  |  |  |  | 93.3 | 84.2 |  |  |  |  |  | 
16 |  |  | CCCc1ccc(C(SC[C@H](N)C(=O)O)(c2ccccc2)c2ccccc2)cc1 | 1760 | 1950 | 2.5 | 1680 | 680 | 85.9 | < 50 | 37600 | 1100 | 630 | 19.3 | 710 | 
17 | inactive | inactive | CN(C)[C@@H](CSC(c1ccccc1)(c1ccccc1)c1ccccc1)C(=O)O |  |  |  |  |  |  |  |  |  |  |  |  | 
18 |  |  | N[C@H](CSC(c1ccccc1)(c1ccccc1)c1ccccc1)C(=O)O | 4460 | 940 |  | 3150 | 610 |  |  | 36600 | 1070 | 780 |  | 920 | 
19 |  |  | N[C@@H](CSC(c1ccccc1)(c1ccccc1)c1cccs1)C(=O)O |  |  |  |  |  | 41700 | 58300 |  |  |  |  |  | 
20 |  |  | COc1ccc(C(SC[C@H](N)C(=O)O)(c2ccccc2)c2ccccc2)cc1 | 1650 | 1660 |  | 540 | 220 |  |  | 6910 | 2050 | 80 |  | 240 | 
21 |  |  | CSc1ccc(C(SC[C@H](N)C(=O)O)(c2ccccc2)c2ccccc2)cc1 | 670 | 340 | 3.7 | 410 | 110 | 21.8 | < 50 | 11800 | 300 | 210 | 35.1 | 110 | 
22 |  |  | CCc1ccc(C(SC[C@H](N)C(=O)O)(c2ccccc2)c2ccccc2)cc1 | 160 | 340 | 2.4 | 560 | 230 | 55.4 | < 50 | 10800 | 300 | 170 | 31.8 | 290 | 
23 |  |  | N[C@@H](CSC(c1ccccc1)(c1ccccc1)c1ccc(C(F)(F)F)cc1)C(=O)O | 1020 | 1000 | 2.1 | 670 | 320 | 116 | < 50 | 8020 | 510 | 270 | 8 | 330 | 
24 |  |  | N[C@@H](CSC(c1ccccc1)(c1ccccc1)c1ccccc1)C(=O)O [S-TRITYL-L-CYSTEINE] | 3020 | 1060 |  | 2300 | 860 |  |  | 33000 | 1110 | 580 |  | 890 | 
25 |  |  | CCCCC(SC[C@H](N)C(=O)O)(c1ccccc1)c1ccccc1 |  |  |  |  |  | 319 | < 50 |  |  |  |  |  | 
